From PMC8244166 (Neuron, 2020)
Values joined by “and” are separate entries in the source; they are usually repeats but may differ in a detail not shown here. Equal entries are not always repeated.

How the values were obtained:
Glu864Trp channel = assay: Single channel recordings, point mutant; format: cell-based, human; details: +80 mV
Gln940Val TRPA1 = assay: Whole-cell patch clamp, point mutant; format: cell-based, human; details: GNE551 1.5 μM, AITC positive control, n = 4
In short: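 HEK293-F cells are recorded whole-cell one day after transient transfection. From a 0 mV holding potential, the protocol is 10 msec at −80 mV, a 200 msec ramp to +80 mV, then 10 msec at +80 mV, applied once per second. Nominally Ca2+-free solutions are used: bath NaCl/HEPES with 0.1 mM EGTA, pH 7.4; pipette CsF with 10 mM EGTA, pH 7.2. Compounds are delivered by fast solution exchange.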

TRPA1 Glu864Trp mutant = assay: Ca2+ assay, point mutant; format: cell-based, human; details: high background Ca2+ signals
In short: (§1)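 HEK293-F cells are transiently transfected with the TRPA1 construct one day before imaging. Cells are loaded with a calcium-sensitive dye for 1 h at 37 °C. Compound is added and fluorescence (Ca2+ RFU) is recorded on a kinetic fluorescence imager. EC50 comes from nonlinear regression constrained to EC50 > 0, Bottom = 0 and Hill slope between 1 and 3.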

[1] = test system: rat hind paw nocifensive behavior; assay: Nocifensive behavior after intraplantar agonist injection; format: in vivo; details: for cumulative nocifensive time: n = 7
In short: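 Male Sprague-Dawley rats aged 8 weeks or older are used; KO versus WT littermates from heterozygote crosses include both sexes. Under light restraint, a unilateral intraplantar injection of 25 μL is given with a 30-gauge needle: reference electrophile 0.1% or test agonist 10 mM. Rats are video-recorded 15 min (reference) or 30 min (test agonist) during the light phase. Licking, flicking and guarding time is scored blind offline, and groups are compared by two-tailed t-test.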

hTRPA1 [2] = molecular target: T1, hTRPA1 (Homo sapiens, UniProt O75762); assay: Whole-cell voltage-clamp recordings of TRPA1-expressing HEK293-F cells; format: cell-based; details: for current of second application compared to the first: whole-cell, n = 3
T1 sequence (O75762 whole entry): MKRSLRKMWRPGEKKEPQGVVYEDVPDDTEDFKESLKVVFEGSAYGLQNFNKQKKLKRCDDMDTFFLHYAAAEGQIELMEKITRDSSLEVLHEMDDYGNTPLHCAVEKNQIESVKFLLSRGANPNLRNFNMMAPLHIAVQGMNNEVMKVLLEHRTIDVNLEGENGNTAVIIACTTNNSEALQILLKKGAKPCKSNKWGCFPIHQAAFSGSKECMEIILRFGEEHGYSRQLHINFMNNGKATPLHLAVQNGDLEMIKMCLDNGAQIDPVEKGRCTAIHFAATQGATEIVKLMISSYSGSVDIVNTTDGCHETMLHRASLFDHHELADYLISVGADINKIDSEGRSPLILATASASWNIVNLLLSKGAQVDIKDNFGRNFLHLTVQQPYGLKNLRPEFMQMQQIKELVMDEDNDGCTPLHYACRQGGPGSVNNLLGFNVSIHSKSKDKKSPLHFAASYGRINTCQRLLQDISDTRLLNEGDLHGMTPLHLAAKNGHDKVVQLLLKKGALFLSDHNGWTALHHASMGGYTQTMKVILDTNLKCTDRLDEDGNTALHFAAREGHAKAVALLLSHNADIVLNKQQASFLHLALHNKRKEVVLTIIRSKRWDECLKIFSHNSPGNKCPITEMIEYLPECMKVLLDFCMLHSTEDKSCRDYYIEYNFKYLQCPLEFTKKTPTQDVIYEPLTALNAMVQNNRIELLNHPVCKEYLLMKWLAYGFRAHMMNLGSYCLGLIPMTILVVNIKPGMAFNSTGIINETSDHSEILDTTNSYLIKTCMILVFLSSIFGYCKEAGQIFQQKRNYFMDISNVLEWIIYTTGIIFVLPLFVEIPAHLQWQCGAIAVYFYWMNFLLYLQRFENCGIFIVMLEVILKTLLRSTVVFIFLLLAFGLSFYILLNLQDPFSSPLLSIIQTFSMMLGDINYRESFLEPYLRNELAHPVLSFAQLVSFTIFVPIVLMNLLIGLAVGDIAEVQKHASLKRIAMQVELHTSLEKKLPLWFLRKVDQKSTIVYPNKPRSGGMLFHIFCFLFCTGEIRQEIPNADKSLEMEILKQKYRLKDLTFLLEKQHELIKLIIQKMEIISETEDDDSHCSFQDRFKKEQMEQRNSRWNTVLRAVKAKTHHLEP

[3] = Glutathione reactivity assay; format: physicochemical; details: 10 μM compound, 1 mM glutathione, pH7.4, 37°C, 30 minutes
In short: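 The test compound (10 μM) is incubated with or without 1 mM glutathione in 50 mM potassium phosphate, pH7.4, at 37°C for 30 minutes, and the reaction is stopped on ice. Samples run by UHPLC-MS on a C18 column at 40 °C and 0.4 mL/min, with a 0.1% formic acid water/acetonitrile gradient of 5–50% B over 15 minutes, then a 95% B wash.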

TRPA1 channel = assay: Inside-out single channel / macropatch recordings; format: cell-based, human; details: for y (single channel conductance) / Px/PNa (ion selectivity against Na+): 1 μM GNE551, 10 μM AITC; for Erev (reversal potential) / opening frequency / single channel open probability (Po): 1 μM GNE551 (n = 5); for Erev (reversal potential): 10 μM AITC (n = 4); for channel desensitization: nominally Ca2+-free solutions, AITC 10 μM, GNE551 1 μM; for opening frequency / single channel open probability (Po) / open state dwell time: inside-out; for opening frequency / single channel open probability (Po): +80 mV, 100 nM WaTx (n = 8); for open state dwell time: agonist-activated channels
[4] = test system: GNE551-evoked nocifensive behavior; assay: Inhibition of GNE551-evoked nocifensive behavior, PK/PD; format: in vivo, rat
[5] = Rat pharmacokinetics after oral gavage; format: in vivo
[6] = test system: AITC-evoked nocifensive behavior; assay: Inhibition of AITC-evoked nocifensive behavior, PK/PD; format: in vivo, rat; details: 30 mg/kg dosing
human TRPC6 = assay: Ion channel selectivity test; format: cell-based; details: 20 μM
NK1 receptor [7] = assay: CEREP panel binding inhibition; details: 10 μM
[8] = test system: TRPA1 Ser873Val/Thr874Leu; assay: Ca2+ assay, point mutant; format: cell-based, human
In short: as §1

[9] = test system: chimera containing S1-S6 domains of chicken TRPA1; assay: Ca2+ assay, human-chicken chimera; format: cell-based
In short: as §1

TRPA1 from rhesus monkey = assay: Ca2+ assay, species TRPA1; format: cell-based
In short: as §1

TRPA1 from guinea pig = assay: Ca2+ assay, species TRPA1; format: cell-based
In short: as §1

[10] = test system: Cav1.2 (L-dihydropyridine site); assay: CEREP panel binding inhibition
TRPA1 from dog = assay: Ca2+ assay, species TRPA1; format: cell-based
In short: as §1

human TRPM8 = assay: Ion channel selectivity test; format: cell-based; details: 20 μM
human TRPV1 = assay: Ion channel selectivity test; format: cell-based; details: 20 μM
Cav1.2 = Cav1.2 assay; format: cell-based; details: up to 30 μM
[11] = test system: Gln940Val mutant human channel; assay: Ca2+ assay, point mutant; format: cell-based
In short: as §1

hTRPA1 [12] = molecular target: T1, hTRPA1; assay: Ca2+ influx assay, HEK293-F cells expressing human TRPA1; format: cell-based
chicken TRPA1 = assay: Ca2+ assay, species TRPA1; format: cell-based; details: concentration as high as 50 μM
In short: as §1

[13] = test system: TRPA1 Ser887 to Trp or Met; assay: Ca2+ assay, point mutants; format: cell-based, human
In short: as §1

[14] = test system: TRPA1 Tyr840 to Trp, His, Leu, or Ala; assay: Ca2+ assay, point mutants; format: cell-based, human
In short: as §1

[15] = test system: TRPA1 Gln940 to Asn, Val or Ala; assay: Ca2+ assay, point mutants; format: cell-based, human
In short: as §1

[16] = test system: human potassium channel hERG1; assay: Ion channel selectivity test; format: cell-based; details: 10 μM
TRPA1 Phe909Ala = assay: Ca2+ assay, point mutant; format: cell-based, human
In short: as §1

NK1 receptor [17] = assay: NK1 receptor agonist / antagonist assay; format: cell-based; details: up to 30 μM
[18] = test system: rat dorsal root ganglion neurons; assay: Ca2+ influx in dorsal root ganglion neurons; format: cell-based; details: WT versus TRPA1 KO rats
TRPA1 from rat = assay: Ca2+ assay, species TRPA1; format: cell-based
In short: as §1

TRPA1 Tyr840 to Phe = assay: Ca2+ assay, point mutant; format: cell-based, human; details: versus wild type
In short: as §1

hTRPA1 [19] = molecular target: T1, hTRPA1
cryo-EM structure = molecular target: the molecule itself; assay: cryo-EM structure

CCC(=N\O)/C(C)=C/c1ccc(F)cc1 [A-967079, reference compound]
block of high basal activity (Glu864Trp channel; A-967079 1 μM): blocked

C=CCN=C=S [AITC, allyl isothiocyanate, reference compound]
activation of mutant channel (Gln940Val TRPA1): robust response
response of mutant to agonist stimulation (TRPA1 Glu864Trp mutant): almost lost responses
nocifensive response ([1]; after 10 min, AITC 0.1%, 25 μl): completely disappeared
cumulative nocifensive time ([1]; first 5 min period, AITC 0.1%, 25 μl, WT rats): 102 ± 19 s
nocifensive behavior ([1]; intraplantar AITC 0.1%, 25 μl, WT and TRPA1 KO rats): elicited nocifensive behavior in wild type (WT) but not in knock out (KO) rats
cumulative nocifensive time ([1]; second 5 min period, AITC 0.1%, 25 μl, WT rats): 57.7 ± 11.1 s
current of second application compared to the first (hTRPA1 [2]; −80 mV): 19.4 ± 4.3%
glutathione adduct formation [3]: formed a glutathione adduct
y (single channel conductance) (TRPA1 channel; cation Ca2+): 30.9 ± 6.2 pS
Erev (reversal potential) (TRPA1 channel; cation Mg2+): −19.1 ± 1.5 mV
y (single channel conductance) (TRPA1 channel; cation Mg2+): 30.1 ± 6.8 pS
y (single channel conductance) (TRPA1 channel; cation Na+): 134.9 ± 11.6 pS
channel desensitization (TRPA1 channel): desensitized within seconds

Cn1cnc2ncn(Cc3nc(CCc4ccc(Cl)cc4)no3)c(=O)c21 [AMG0902]
block of GNE551-induced response ([4]; 30 mg/kg): 38%
latency to GNE551-induced nocifensive behavior ([4]; increasing oral doses of antagonist): lengthened the latency
Tmax (time point of maximal plasma concentration) [5]: 1 h
block of AITC-induced response [6]: 86%

COc1ccc(OC)c(NC(=O)c2nnn(Cc3ccc(Br)cc3F)c2N)c1 [GNE551, 5-amino-1-(4-bromo-2-fluorobenzyl)-N-(2,5-dimethoxyphenyl)-1H-1,2,3-triazole-4-carboxamide]
activation or block of channel (human TRPC6): did not activate or block
activation of mutant channel (Gln940Val TRPA1): failed to activate
binding inhibition (NK1 receptor [7]): > 75%
response of mutant to agonist stimulation (TRPA1 Glu864Trp mutant): almost lost responses
effect of mutation on GNE551 activation [8]: not affected
response of chimera [9]: lost response
channel activation (TRPA1 from rhesus monkey): activated
latency to nocifensive response ([1]; GNE551 10 mM, 25 μl, WT rats): reduced
residual response in TRPA1 KO rats ([1]; GNE551 10 mM, possibly vehicle effect): 13%
nocifensive behaviors ([1]; first 5 min after injection of GNE551): virtually no paw flicking, licking, or guarding
nocifensive response ([1]; intraplantar GNE551 1, 3, and 10 mM, 25 μl, WT rats): dose-dependent manner
time to plateau of nocifensive behaviors after injection ([1]; intraplantar GNE551, 30-min observation): 15 to 20 min
EC50 (hTRPA1 [2]): 141 nM
current of second application compared to the first (hTRPA1 [2]; +80 mV): 93.5 ± 0.5%
current of second application compared to the first (hTRPA1 [2]; −80 mV): 89.0 ± 6.3%
channel activation (TRPA1 from guinea pig): activated
inhibition at 10 µM [10]: > 75%
channel activation (TRPA1 from dog): activated
activation or block of channel (human TRPM8): did not activate or block
activation or block of channel (human TRPV1): did not activate or block
glutathione adduct formation [3]: did not form an adduct
inhibition of Cav1.2 (Cav1.2): did not translate to
effect of mutation on GNE551 activation [11]: nearly abolished
EC50 (hTRPA1 [12]): 254 nM
efficacy compared to AITC (hTRPA1 [12]; Ca2+ influx, human TRPA1): equally efficacious
channel activation (chicken TRPA1): no effect
effect of mutation on activation [13]: loss of activation
effect of mutation on sensitivity to GNE551 [14]: completely abolished
effect of mutation on sensitivity to GNE551 [15]: completely abolished
inhibition of channel [16]: did not inhibit
effect of mutation on GNE551 activation (TRPA1 Phe909Ala): not affected
agonistic or antagonistic effect on NK1 receptor (NK1 receptor [17]): did not translate to significant agonistic or antagonistic effect
open probability (Po) (Glu864Trp channel; GNE551 1 μM, n = 4, basal Po 0.56 ± 0.05): 0.80 ± 0.08
specificity of activation in DRG neurons [18]: solely activated TRPA1 channels
channel activation (TRPA1 from rat): activated
reduction of potency by mutation (TRPA1 Tyr840 to Phe): six-fold
Erev (reversal potential) (TRPA1 channel; cation Ca2+): −25.6 ± 1.1 mV
Px/PNa (ion selectivity against Na+) (TRPA1 channel; cation Ca2+): 15.7 ± 1.1
y (single channel conductance) (TRPA1 channel; cation Ca2+): 21.6 ± 2.8 pS
Erev (reversal potential) (TRPA1 channel; cation Mg2+): −13.2± 2.7 mV
Px/PNa (ion selectivity against Na+) (TRPA1 channel; cation Mg2+): 7.2 ± 1.3
y (single channel conductance) (TRPA1 channel; cation Na+): 101.4 ± 6.8 pS
opening frequency (TRPA1 channel): 4.6 ± 0.6 Hz
single channel open probability (Po) (TRPA1 channel): 0.41 ± 0.07 and 0.41
open state dwell time (TRPA1 channel): 20.9 milliseconds
channel desensitization (TRPA1 channel): did not result in desensitization

WaTx: cell-penetrating peptide toxin that activates TRPA1 (ASPQQAKYCYEQCNVNKVPFDQCYQMCSPLERS) [reference compound]
opening frequency (TRPA1 channel): 1.7 ± 0.5 Hz
single channel open probability (Po) (TRPA1 channel): 0.045 ± 0.012
open state dwell time (TRPA1 channel): 2.2 milliseconds

cell-penetrating peptide toxin WaTx (from UniProt C0HLG4 36-68)
open state dwell time of WaTx-activated channels, inside-out patches (hTRPA1 [19]): 2.2 milliseconds

B1: human TRPA1 [Ser448-Thr1078], truncated and non-functional construct for structural studies (domain or fragment)
chain: GSGGSGGSGGSGGSPLHFAASYGRINTCQRLLQDISDTRLLNEGDLHGMTPLHLAAKNGHDKVVQLLLKKGALFLSDHNGWTALHHASMGGYTQTMKVILDTNLKCTDRLDEDGNTALHFAAREGHAKAVALLLSHNADIVLNKQQASFLHLALHNKRKEVVLTIIRSKRWDECLKIFSHNSPGNKCPITEMIEYLPECMKVLLDFCMLHSTEDKSCRDYYIEYNFKYLQCPLEFTKKTPTQDVIYEPLTALNAMVQNNRIELLNHPVCKEYLLMKWLAYGFRAHMMNLGSYCLGLIPMTILVVNIKPGMAFNSTGIINETSDHSEILDTTNSYLIKTCMILVFLSSIFGYCKEAGQIFQQKRNYFMDISNVLEWIIYTTGIIFVLPLFVEIPAHLQWQCGAIAVYFYWMNFLLYLQRFENCGIFIVMLEVILKTLLRSTVVFIFLLLAFGLSFYILLNLQDPFSSPLLSIIQTFSMMLGDINYRESFLEPYLRNELAHPVLSFAQLVSFTIFVPIVLMNLLIGLAVGDIADVQKHASLKRIAMQVELHTSLEKKLPLWFLRKVDQKSTIVYPNKPRSGGMLFHIFCFLFCTGEIRQEIPNADKSLEMEILKQKYRLKDLTFLLEKQHELIKLIIQKMEIISET
binding result (cryo-EM structure): binds
